Experimental data taken from the EternaBench riboswitch data.

Tested on: MS2 coat protein
Assay: apparent Kd, MS2 coat protein; higher = weaker binding; RNA-MaP array; FMN 200 µM where present
Summary of the method: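 Green signal from SNAP-549-labelled MS2 coat protein was normalised to red-channel RNA signal and to the median Fmax of control clusters. The protein was titrated from 0.7 or 1.5 nM, doubling to 3 µM, without and then with constant ligand, over designs transcribed by stalled E. coli RNA polymerase on Illumina sequencing-chip clusters, in 100 mM Tris-HCl pH 7.5, 80 mM KCl, 4 mM MgCl2, BSA, DTT, yeast tRNA and Tween-20. The apparent Kd is the median of filtered per-cluster binding-curve fits.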

[1] = designed as: ON switch for flavin mononucleotide, no ligand
[2] = ligand present: flavin mononucleotide, designed as: ON switch for flavin mononucleotide
[3] = designed as: OFF switch for flavin mononucleotide, no ligand
[4] = ligand present: flavin mononucleotide, designed as: OFF switch for flavin mononucleotide

| Sequence | apparent Kd [1] [nM] | apparent Kd [2] [nM] | apparent Kd [3] [nM] | apparent Kd [4] [nM] |
| --- | --- | --- | --- | --- |
| UGGUACUAGGGAGGAUAUGGGAAGAUACAUGAGGAUCACCCAUGUUUAAGAGUGCCGAGAGGCAACUAGAAGGCCCUAGUACCU | 1030 | 83 |  |  |
| CGCUCUAUAUAUUUGGCAAGAAUCAGAAGGCGUUACAUGAGGAUCACCCAUGUUUUGAAUAGUAACGAGGAUAUGAUAUGAGCG |  |  | 21.6 | 25 |
| AAAACAUGAGGAUCACCCAUGUAAAGAUCGGUUAAUUGUUGUGAGGAUAUACUAAAUUUUAGGUUGUAGAAGGCACUGGGUACA | 43.1 | 54.9 |  |  |
| ACUACGAUAGCGAUAUGAUCGAGAGAUCAUGUCGCUAUUUUUAGAAGGACAUGAGGAUCACCCAUGUAGGAUAUGGGACGUGGA | 70.4 | 27.1 |  |  |
| GGAGAGUCAGGAUAUACAUGAGGAUCACCCAUGUUGGAAAGUGGAGGGACGGGAGUCCGUAGAAGGGACGAGAG |  |  | 34.4 | 27.7 |
| UGAACUAUGUAGAAGGCCCAUAUCUAUAUUUAGGGAGGAUAUACAUGAGGAUCACCCAUGUAUAGAGCGGGUGGACCCGUCACU |  |  | 39 | 72.1 |
| CUGCGCUAGGAGAAGGGCUAGAGUGUGAUAUAUUUGCCCGCGAGCACAUGAGGAUCACCCAUGUAGCAGGAUAUCCAAGCCGGU |  |  | 6.86 | 16.5 |
| UGAUCUAUGUAGAAGGCCCAUAUCUAUAUUUAGGGAGGAUAUACAUGAGGAUCACCCAUGUAUAGAGCUAGUGGACUAGUCACC |  |  | 20.9 | 47.1 |
| CGGUACUUAGGAUAUACAUGAGGAUCACCCAUGUAGAAAUGGUGGGUGCCGUCCUGUGGUAGAAGGAAGAAUCG |  |  | 28.5 | 50.2 |
| GUUUUGAUAGGAUAUACAUGAGGAUCACCCAUGUCCCACCGGUUACCUAUGACCAUAUGUAGAAGGAUCGUUUG |  |  | 51.7 | 78.9 |
| AAAAGACAUGAGGAUCACCCAUGUAAAAACAUAGGAGGAUAUGUCUGGAAACUAGACUGGACAGAAGGCCUUUGUC | 33.3 | 25 |  |  |
| AAAAAGUGAGGAUAUACGCUGUGGAGUAGACACAACCAGACGUAGAAGGCACAUGAGGAUCACCCAUGUCCAAA |  |  | 24.9 | 51.9 |
| AAGCUGGUAGGAUAUGCUAGGGCGACUAAUGCGCCGAUAGUACAUGAGGAUCACCCAUGUAGAAGGGCCAGAAA |  |  | 24.3 | 18.4 |
| AGUAUGCACGCAGGAUAUACAUGAGGAUCACCCAUGUGGAACAGUGUAGUAUUAGUUGAUCCUCAGUAGAAGGGCGGUCGAAAU |  |  | 82.5 | 55.6 |
| UGGUACUAGGGAGGAUAUGGGAAGAUACAUGAGGAUCACCCAUGUUUAAGAAUGCCGAGAGGCAACUAGAAGGCCCUAGUAGCU | 539 | 19.9 |  |  |
| AGAUACAACCAGAAGGACAUGAGGAUCACCCAUGUAGGAUAUGGGUUACACGUUCCUGUGAAUUGUAACGACGCUACGUAGAGU | 178 | 15 |  |  |
| CGGUGACGUGUAGGAUAUGGAGGUGGGUUUUGGCCAGAAGGACAUGAGGAUCACCCAUGUGGUAGAGGGUUGGCGGCGGCCCGU |  |  | 15 | 14.7 |
| CUGCUUCCCAGUUUGGUUAUUUAUACAGAAGGCCAUUCACAUGAGGAUCACCCAUGUCAAGUAAUGGAGGAUAUGUUAUUGUCG | 6.64 | 4.65 |  |  |
| GUGCUUGUCGAAGGAUAUGGUUACAUGAGGAUCACCCAUGUUAUGCUUGGUUACUUGUUUAGUUUCCAGAAGGUCGAUUAGUUG |  |  | 53.4 | 163 |
| AGGCGGGUAGGAUAUGCGUACUUACGGGAAAGCUGAAUGGUACAUGAGGAUCACCCAUGUAGAAGGGCUCUGAA |  |  | 18.3 | 27 |
| AAAAAACAUGAGGAUCACCCAUGUGAGGAUAUCGGAAAAAAAAAAAAAAAAAAAAAAACGAGAAGGCACAAAAA |  |  | 60.8 | 71.7 |
| UCCUCUGUAUGAGGAUAUCCGAAUACGUGAGGCGCUGCCGGCUCAUCAUCAGGAGAAGGCAUACAUGAGGAUCACCCAUGUCGA |  |  | 141 | 63.3 |
| GUGGUCAGACAUGAGGAUCACCCAUGUGGAAUAAAUAAGGAACAGGAUAUCUAAUAUAGGAUAUAAGAGAAGGGUUGGUUGGUG | 81.7 | 93.6 |  |  |
| AUAUCUCUGUAAGGAUAUAGAUGGUGUACGCCUCCGACAUGAGGAUCACCCAUGUUAUAUUUUGUCUAGAAGGUACAGUGUCGG | 389 | 222 |  |  |
| GCAGCGCUUGACAUGAGGAUCACCCAUGUUAGAUUGUUAUGUCAGGAUAUAGUCUAGAAACUAGACUAGAAGGGAUAUGCUGCU | 290 | 34.1 |  |  |
| UCUAAUUAGUGAGGAUAUACAUAAUUUAUUACUGUAGAAGGCACAAACCUCAAGACAUGAGGAUCACCCAUGUGGUAUUUAGAU |  |  | 158 | 362 |
| GGAGACCUCAUAGGAUAUGCUGGACUUUGUCCAGCAGAAGGGUGAAAACAUGAGGAUCACCCAUGUAUGGUCUCCAAAUUUAAU | 992 | 327 |  |  |
| GGUCGUCCCAUUAACAUGAGGAUCACCCAUGUCAAAAGACAUGAGGAUAUGGUACCUAAUUGGUACCAGAAGGCAUGGACGACC | 1210 | 115 |  |  |

| Sequence | apparent Kd [1] [nM] | apparent Kd [2] [nM] | apparent Kd [3] [nM] | apparent Kd [4] [nM] |
| --- | --- | --- | --- | --- |
| AUCAGCUCGUCAGGAUAUACGUCACUGCGUCAGCAGUGUGGUAAGAUCACAUGAGGAUCACCCAUGUAGAAGGGACGAGCUGAG |  |  | 14.1 | 284 |
| UGAUCGAGAGAUCUUAGAUUCUGGUAGGAUAUACAUUAAAAGCGCUUUACAUGAGGAUCACCCAUGUAGAAGGACUAGAGUCUA |  |  | 7.51 | 9.42 |
| GUUGGGUUUUUUUUUGGACGUUCAACAUGAGGAUCACCCAUGUAGGAUAUCGUUUGUUUUUUUUACGAGAAGGGCGUAUUUUUU |  |  | 9.65 | 8.01 |
| CCCUCACAUGAGGAUCACCCAUGUUAGGAUAUCUACCUGGAGCUUUGAUUAGCCCAACGGAGAAGGAACGUGCA |  |  | 19 | 18.7 |
| UCUGUUGAAGGAUAUGCGUAAUGAGUUACGGCUCGAGGUCUACAUGAGGAUCACCCAUGUAGAAGGUCAUCAGA |  |  | 16.4 | 15.9 |
| UUUUUGUGAGGAUAUCAGUAGUAAAAAAAUAAAAUUACUACUGAGAAGGCACAUGAGGAUCACCCAUGUUCUUU |  |  | 18.7 | 58.5 |
| ACAUGAGGAUCACCCAUGUUGAAUUAGGAUAUUUGACUGCACAUGAGGUUCUCCCAUGUUCUACCGGAGAAGGGAUUAAUAAUU | 549 | 240 |  |  |
| UACGGACAUGAGGAUCACCCAUGUGAGGAUAUCGGUACCGAUAGCAUAAUAUAAUCGGCGAGAAGGCACAGCGU |  |  | 32.7 | 42.8 |
| GGUGCGUUUGUGAGGAUAUGCUGGUCCUUGGUUCGGCAGAAGGCACAUGAGGAUCACCCAUGUGGUGUCGUGCC |  |  | 35.1 | 77.5 |
| UGUCAUAUAUAGAAGGGUAGUAGGGAUUUACAUGAGGAUCACCCAUGUAUUAUAGGAUAUGUGUAUAGUUUUUAUUCAAGUAUA |  |  | 28.7 | 17.9 |
| CAGUACUGAGGAUAUACAUGAGGAUCACCCAUGUAUUCCAGCUAGGAAACUAGCACAUGUAGAAGGCAGUACUG |  |  | 14.2 | 31.1 |
| GGAUAGGACAGAGGAUAUACGUGCUAGAGAUACUAGCAAAAUUUCCUCACAUGAGGAUCACCCAUGUAGAAGGCUGUCCUUUCG |  |  | 17.9 | 473 |
| AAUAUGAGCUGGUUUAAAACCUAAACAUGAGGAUCACCCAUGUAGGAUAUCAGCACGAUAAGUGCUGAGAAGGACAUCCAGCUC |  |  | 15 | 14.7 |
| CUCGCGUUAGGAUAUGCUAGCUGAGAAUAAUCUGCAGCGGUGCAGAAGGAACAUGAGGAUCACCCAUGUAGGGA |  |  | 278 | 43.6 |
| CAUUAAUUCAUUAUAGUAAUUAUACAGGAUAUGUUACAUGAGGAUCACCCAUGUAUUCUUGGUAAACAGAAGGGUAUUUCUAGU |  |  | 7.35 | 9.31 |
| ACAUACAUUCGAGGAUAUCGGUGAGAAAUCUUACGAGAAGGCGAUUCAUGAUUUAUUAUCCUGGACAUGAGGAUCACCCAUGUA | 97.5 | 61.1 |  |  |
| UUAAAUCAUGUAGGAUAUGCAUGGCGAAGCUACGCAGAAGGACAUGAGGAUCACCCAUGUUAUAGCGUCCAAGUAAGGAUGCAA |  |  | 84.8 | 269 |
| CGGCACGCAGGAUAUGCCUUUGAGUACAUGAGGAUCACCCAUGUCUUCACCCUCAUUAGGGCAGAAGGGCGAUAUC |  |  | 24.4 | 32.2 |
| GUCAGCUCGUGAGGAUAUACAACACUGCUUCGGCAGUGUAUUAAGAUCACAUGAGGAUCACCCAUGUAGAAGGCACGAGUUGAU |  |  | 13.9 | 276 |
| GCUUGUAGAGGAUAUACAAGGGCCCAAGCGGCGAGAGCCGCACAUGAGGAUCACCCAUGUAGAAGGCUACUAUA |  |  | 192 | 499 |
| CAAGGAUACUUAUAAGCUGACAAACCAGAAGGAUGAGCCUCUACAUGAGGAUCACCCAUGUGUUCGUAGGAUAUGGGUCGGAAG | 11.3 | 31.5 |  |  |
| GGAUAGGACAGAGGAUAUACGUGCUAGAGAUACUAGCAAAAUUUCCGCACAUGAGGAUCACCCAUGUAGAAGGCUGUCCUAUCG |  |  | 5.82 | 9.26 |
| GUCAGCUCUUGAGGAUAUACAACACUGCUUCGGCAGUGUAUUAAGAUCACAUGAGGAUCACCCAUGUAGAAGGCACGAGCUGAU |  |  | 13.2 | 170 |
| GGGCUGUCAGGAUAUGGGCUCGGGCUCGAAAGGGCUCGGGCUCAGAAGGGACAUGAGGAUCACCCAUGUGGCUC |  |  | 43.8 | 58 |
| AUCAAUCGUGUAGGAUAUGCGUGGCGAAGCUAUGCAGAAGGACAUGAGGAUCACCCAUGUCUUUCUGUCUGUGUACAGACAGGA |  |  | 20.4 | 71.5 |
| AACAAUCUAUCUGAGGAUAUCAUGUCAAAGACAUGAGGAUCACCCAUGUACCAGGAAACUGGAUAUGAGAAGGCAGAUAGAUUGA | 199 | 22.8 |  |  |
| CCUCAGUAAGGAUAUCAGCUUAUAAAGUUGGUAAUGAGAGCUGAGAAGGUACAUGAGGAUCACCCAUGUUAGUU |  |  | 21.4 | 66.3 |
